An excerpt weighted towards active compounds, which were near 10% of everything screened.
PMI act satM6P: PMI (human) activation, high substrate; P34949; coupled PMI enzyme assay, resazurin fluorescence, 20 min; active compounds read high; 1 = untreated enzyme, 0 = substrate-free blank; activation factor at 20 µM; actives 0.34% (n = 190,000); AID 1216;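 active = activation factor of 2 or more at 20 µM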
Target sequence (P34949 whole entry, looked up): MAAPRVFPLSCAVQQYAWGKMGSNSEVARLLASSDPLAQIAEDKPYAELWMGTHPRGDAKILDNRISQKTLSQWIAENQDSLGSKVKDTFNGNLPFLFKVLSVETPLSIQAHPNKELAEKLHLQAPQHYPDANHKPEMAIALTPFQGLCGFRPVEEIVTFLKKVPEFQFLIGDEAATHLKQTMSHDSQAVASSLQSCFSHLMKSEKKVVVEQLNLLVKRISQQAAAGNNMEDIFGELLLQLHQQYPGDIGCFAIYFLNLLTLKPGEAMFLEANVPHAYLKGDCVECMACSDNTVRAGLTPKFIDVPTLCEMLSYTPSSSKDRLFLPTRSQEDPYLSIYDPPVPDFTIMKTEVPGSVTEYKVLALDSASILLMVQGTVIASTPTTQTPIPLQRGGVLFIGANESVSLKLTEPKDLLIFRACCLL
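Test system: Human PMI in coupled enzyme assay | Input: 15 ng/mL PMI | Medium: HEPES-buffered pH 7.4 with magnesium and detergent | Compound: One concentration, 20 µM, in 1% DMSO | Incubation: Enzyme reaction with compound 20 min at room temperature | Detection: Diaphorase-driven resazurin-to-resorufin fluorescence, excitation 544, emission 590 nm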
Diaph act CS: counter-screen for diaphorase-based assays: diaphorase activators and chemical reducers; Diaphorase/resazurin coupled assay, resorufin fluorescence, 16 min; active compounds read high; 1 = vehicle wells, 0 = NADH-free wells; activation factor at 20 µM; actives 0.005% (n = 190,000); AID 1229;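 active = diaphorase activity raised at least twofold by the compound at 20 µM; inactive = activation factor below 2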
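Material: Purified diaphorase enzyme from Clostridium kluyveri | Buffer or medium: 50 mM HEPES pH 7.4 with 4.542 mM MgCl2, 0.005% Tween 20 | Times: 16 min enzyme reaction, ambient temperature | Signal: Red resorufin fluorescence at 544/590 nm excitation/emission | Measure: Increased resorufin signal from activators or reducing compounds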
PMI activator: activators of human phosphomannose isomerase; activation factor at 20 µM; P34949; purified human PMI, coupled resazurin fluorescence, 20 min; active compounds read high; 1 = vehicle control, 0 substrate-free wells; actives 0.005% (n = 190,000);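 active = activation factor of 2 or more at 20 µM, relative to plate controls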
Lmaj promast: inhibitors of Leishmania major promastigote growth; Leishmania major promastigotes, resazurin fluorescence viability; inhibition, % at 10 µM; actives 9% (n = 200,000); in the data active = inhibition above about 50%;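 note: promastigotes grown with compound for 44 hours at 28 °C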
WT yeast gro inh: growth inhibition of WT yeast, mitochondrial fusion screen. mitochondrial fusion phenotypic screen, WT strain. inhibition, % at 10 µM. actives 2.1% (n = 190,000). AID 1362; in the data active = inhibition above about 58%; tested in S. cerevisiae
L major 1uM: inhibitors of Leishmania major promastigote growth, repeat at 1 uM; shares compounds with Lmaj promast; L. major promastigote growth, resazurin fluorescence, 48 h; inhibition, % at 1 µM; actives 13% (n = 1,100); AID 1258;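 active = inhibition above about 50% in both repeat tests, limit read from the data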
* hit, by the source's call; · = not tested or not shown.

SMILES	PMI act satM6P	Diaph act CS	PMI activator	Lmaj promast	WT yeast gro inh	L major 1uM
O=C1c2ccccc2CCCC12N=NCC2c1cccc2ccccc12 (stereo not given)	0.8	0.9	0.8	53*	-14	7
COCCNc1nc(CSc2ccccc2)nc2sc(C)c(C)c12	1	0.9	0.8	47	23	·
Cn1c(SCCN2CCCCC2)nnc1-c1ccccc1Br	1	0.8	0.9	73*	9	-2
O=C(c1ccc2c3c(cccc13)CC2)C1CCCN(C(=O)c2cccnc2)C1 (stereo not given)	0.7	0.7	0.8	0	0	·
O=C(Nc1cccn(Cc2ccccc2)c1=O)NC1CCCCC1	0.8	0.9	1	78*	3	4
Cc1ccc2nc(/C(C#N)=C\c3ccc(N4CCCCC4)c([N+](=O)[O-])c3)[nH]c2c1	1.2	0.9	1	97*	11	4
O=C(CSc1nnc(-c2cccnc2)o1)Nc1ccc(Cl)cc1	0.9	0.9	0.9	1	-4	·
CCC(C)NC(=O)CNC(=S)N(Cc1ccccc1)Cc1cccnc1 (stereo not given)	1	1	1	75*	-1	-7
Cc1ccc(/C=N/NC(=O)c2cc(-c3cccnc3)nc3ccccc23)cc1	1	0.9	1	6	8	·
O=S1(=O)N=C(Nc2ccc(O)c(CN3CCCCC3)c2)c2ccccc21	1.1	1.1	1.1	55*	14	-2
Cc1ccc(NC(=S)NC(NC(=O)c2ccco2)C(Cl)(Cl)Cl)cc1 (stereo not given)	0.9	1	0.9	83*	1	-6
CC(C)(C)c1ccc(C(=O)N2CCC(=O)N(C(COCc3ccccc3)Cc3ccccc3)CC2)cc1 (stereo not given)	1.1	0.9	1	52*	53	-22
CCn1c(-c2ccc(N(C)C)cc2)nc2ccccc21	1	0.9	0.9	97*	-2	22
CCN(CC)CCN(C)C1CCC(c2ccccc2)CC1 (stereo not given)	1.1	0.9	1.1	94*	2	76*
Cc1c(CCOC(=O)C23CC4(C)CC(C)(CC(C)(C4)C2)C3)sc[n+]1CC(=O)c1ccccc1	1.2	1.8	1.1	23	38	·
CCCN(Cc1cc2ccc(C)cc2[nH]c1=O)S(=O)(=O)c1ccccc1	1	0.9	1	64*	-16	-12
C/C=C(/C)C(=O)O[C@@H]1[C@H](OC(C)=O)c2c(ccc3ccc(=O)oc23)OC1(C)C	1	0.9	1	8	26	·
CCN(CC)CCOc1cc2c(nn1)Oc1ccccc1N2C	1.1	0.9	1.1	100*	-1	9
Cc1nn(-c2ccccc2)c(N)c1Sc1cccc([N+](=O)[O-])c1	1	0.8	0.9	52*	-3	14
O=C(CSc1nc2ccccc2[nH]1)N1CCN(c2ccc(F)cc2)CC1	1	0.9	1	58*	7	-3
Cc1ccc(NC(=O)CN2C(=O)NC(Cc3ccccc3)C2=O)c(Br)c1 (stereo not given)	1.1	0.9	1.1	-2	-4	·
Cn1c(=O)c2c(nc(NCc3ccc4c(c3)OCO4)n2Cc2ccccc2)n(C)c1=O	0.9	0.9	0.9	1	0	·
O=C(C1=C[C@H](c2ccc(Br)cc2)C[C@H](OCCCCO)O1)N1CCN(Cc2ccc3c(c2)OCO3)CC1	0.8	0.7	0.8	84*	41	-12
CN1CC(c2ccccn2)C2(SC(=S)N(Cc3ccccc3)C2=O)C12C(=O)Nc1ccccc12 (stereo not given)	0.8	0.8	0.7	100*	5	14
CCN1CCCC1CN=Cc1c(O)n(-c2ccccc2)c(=O)c2ccccc12 (stereo not given)	1.1	0.8	1	55*	7	3
SMILES	PMI act satM6P	Diaph act CS	PMI activator	Lmaj promast	WT yeast gro inh	L major 1uM
COc1ccc(/C=C/C(=O)NCC(=O)N2CCC(N(C)CCN3CCOCC3)CC2)cc1OC	1.1	1	1.1	-7	-11	·
Cc1nc2ccc(Cl)cc2c(-c2ccccc2)c1CC(=O)O	1.2	1	1.2	54*	-22	-21
Cc1ccc2c(c1)C1CN(C)CCC1N2C(=S)NC(=O)c1ccc(Br)cc1 (stereo not given)	0.8	0.8	0.9	99*	-7	-7
Cc1ccc(C(=O)NCCCN2CCOCC2)cc1N1CCCC1=O	0.9	0.8	0.9	-2	24	·
FC(F)(F)c1nnc2c(Sc3ccccn3)nc3ccccc3n12	0.9	0.9	0.9	94*	3	14
CCC(c1nnnn1CCOC)N1CCN(Cc2ccccc2)CC1 (stereo not given)	1	0.9	0.9	-6	-6	·
CC(=O)c1ccc(Cc2ccc(C(C)=O)cc2)cc1	1	1.1	1.1	-7	-7	·
CN(C)CCN(C(=O)CCc1ccccc1)c1nc2c(F)cc(F)cc2s1	1.1	0.9	1.1	3	5	·
Cc1ccc(N/N=C(\C#N)C(=N)N2CCCCCC2)cc1	1.1	1	1	61*	19	-1
Cc1ccc(CN=C2Nc3ccccc3CS2)cc1	1	0.9	0.9	86*	18	17
O=[N+]([O-])c1ccc(-c2nc(-c3cccs3)c(-c3cccs3)[nH]2)cc1	0.9	0.9	0.8	92*	82*	55*
Cc1cc(C)c(NC(=O)COC(=O)CCc2ccc(S(=O)(=O)N3CCCCC3)cc2)c(C)c1	0.9	0.7	0.8	-5	-8	·
COc1ccccc1OCCNC(=O)Cc1ccc(Cl)c(Cl)c1	0.9	0.9	1	5	10	·
O=C(COC(=O)/C=C/c1ccc(F)cc1)Nc1ccccc1-c1ccccc1	0.9	0.8	0.8	-7	2	·
CCCc1nc2c(nnn2Cc2ccccc2Cl)c(=O)[nH]1	1.1	1	1.1	-8	-16	·
COc1ccc2cc(C(=O)O)ccc2c1	1	0.9	1	-6	9	·
CCN(C(=O)CSc1nnc(C)n1-c1ccccc1)C1CCS(=O)(=O)C1 (stereo not given)	0.9	0.8	1	-6	-12	·
COc1ccc(OCCOCC(O)CN2CCOCC2)cc1 (stereo not given)	0.9	0.8	0.9	-4	2	·
O=C(Nc1ccc2nc(-c3ccco3)[nH]c2c1)c1cccs1	1	0.7	1.3	88*	4	-20
CC(=O)c1ccc(NC(=O)CN(C)CC(=O)Nc2cccc(F)c2)cc1	1	0.9	1.1	21	10	·
CCCc1cc(C(=O)NNC(=S)NC(C)c2ccccc2)cs1 (stereo not given)	1.2	1.1	1.1	-1	6	·
Cc1ccc(-n2c(SCC(N)=O)nnc2-c2cccnc2)c(C)c1	1	0.9	1.1	-3	·	·

Compound activity from PubChem BioAssay.
